Test results taken from PMC7072008 (ACS infectious diseases, 2020).
Read-outs that look alike come from different tables or passages of the source.

Key:
S. mansoni adult worms [1] = test: Brief; parameters: species or system Schistosoma mansoni
Schistosoma mansoni TGR = settings: read-out: TGR IC50 qHTS, cited from earlier work
hGR = biological target: T1, hGR (Homo sapiens, UniProt P00390); test: Inhibition of human glutathione reductase; format: biochemical; settings: at 2 mM (concentrations as high as 2 mM)
T1 sequence (P00390 44-522): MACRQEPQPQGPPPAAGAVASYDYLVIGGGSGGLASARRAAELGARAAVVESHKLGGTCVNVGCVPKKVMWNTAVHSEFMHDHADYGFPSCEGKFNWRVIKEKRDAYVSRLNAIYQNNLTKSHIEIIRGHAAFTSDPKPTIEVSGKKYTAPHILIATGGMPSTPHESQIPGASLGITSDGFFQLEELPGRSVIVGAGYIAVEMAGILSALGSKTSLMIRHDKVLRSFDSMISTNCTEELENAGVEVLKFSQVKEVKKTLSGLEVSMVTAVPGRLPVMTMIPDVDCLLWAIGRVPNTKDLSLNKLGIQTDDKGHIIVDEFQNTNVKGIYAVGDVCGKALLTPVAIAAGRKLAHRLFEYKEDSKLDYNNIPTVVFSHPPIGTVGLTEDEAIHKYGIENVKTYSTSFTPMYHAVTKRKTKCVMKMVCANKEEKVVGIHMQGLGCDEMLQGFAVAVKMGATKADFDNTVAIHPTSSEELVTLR

S. mansoni adult worms [2] = test: Ex vivo adult worm killing, continuous exposure; parameters: species or system Schistosoma mansoni; settings: for LD50 against S. mansoni adult worms: 5 days incubation, media and compounds replaced daily
[3] = biological target: T2, TGR (GSSG reducing activity) (Schistosoma mansoni, UniProt Q962Y6); test: TGR inhibition assay, GSSG reduction; format: biochemical; settings: read-out: IC50 (GSSG); GSSG as substrate
T2 sequence (Q962Y6 1-598): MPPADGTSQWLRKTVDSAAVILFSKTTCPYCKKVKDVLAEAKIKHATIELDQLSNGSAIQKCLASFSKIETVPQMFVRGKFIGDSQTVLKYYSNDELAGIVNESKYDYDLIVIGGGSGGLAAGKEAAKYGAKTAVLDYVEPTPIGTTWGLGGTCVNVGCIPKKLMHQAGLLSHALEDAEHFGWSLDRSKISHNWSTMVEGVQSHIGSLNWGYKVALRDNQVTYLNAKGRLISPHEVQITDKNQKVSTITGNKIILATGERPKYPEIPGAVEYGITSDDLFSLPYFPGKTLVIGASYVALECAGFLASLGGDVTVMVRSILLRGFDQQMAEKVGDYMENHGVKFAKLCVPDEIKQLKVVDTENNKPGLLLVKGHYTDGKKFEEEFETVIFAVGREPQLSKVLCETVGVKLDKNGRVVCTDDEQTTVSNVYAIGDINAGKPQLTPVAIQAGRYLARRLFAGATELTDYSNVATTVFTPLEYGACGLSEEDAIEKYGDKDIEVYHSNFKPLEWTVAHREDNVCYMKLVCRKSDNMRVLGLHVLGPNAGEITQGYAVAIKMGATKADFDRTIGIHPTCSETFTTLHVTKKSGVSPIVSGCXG
Outline: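 Recombinant wild-type S. mansoni TGR (selenoprotein) was expressed in E. coli BL21 (DE3) with a His-SUMO tag. The tag was removed, leaving Gly-Ser-His at the N-terminus. Inhibition was measured as enzymatic GSSG reduction, run in triplicate.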

S. mansoni schistosomula = test: Schistosomula; parameters: species or system Schistosoma mansoni
[4] = test system: S. mansoni juvenile worms; test: Ex vivo juvenile worm killing, continuous exposure; parameters: species or system Schistosoma mansoni
[5] = biological target: T3, TGR (DTNB reducing activity) (Schistosoma mansoni, UniProt Q962Y6); test: TGR inhibition confirmatory assay, DTNB reduction; format: biochemical
T3 sequence (Q962Y6 1-598): T2 sequence (Q962Y6 1-598)

[6] = test system: S. haematobium adult worms; test: Ex vivo adult worm killing, continuous exposure; settings: 10 μM, 96 h
S. japonicum adult worms = test: Ex vivo adult worm killing, continuous exposure; settings: 12.5 μM, 120 h
TGR = biological target: T4, TGR (Schistosoma mansoni, UniProt Q962Y6); test: NADPH oxidase activity of inhibited TGR; format: biochemical
T4 sequence (Q962Y6 1-598): T2 sequence (Q962Y6 1-598)

[7] = biological target: TGR activities (DTNB and GSSG reduction) in S. mansoni adult worms (Schistosoma mansoni, UniProt Q962Y6); test: TGR activity in homogenates of treated worms; settings: worms cultured in 50 μM compound, harvested before any worm death
Outline: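 Adult S. mansoni from infected Swiss-Webster mice, about 10 worm pairs per 1 mL RPMI with 10% FCS, 10 mM glutamine and penicillin/streptomycin, pre-cultured 24 h. Exposed to 50 μM compound in DMSO, refreshed daily; DMSO controls. Worms collected at set times, washed, homogenized and centrifuged; protein measured. NADPH-dependent DTNB and GSSG reduction assayed in triplicate versus time-matched controls.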

[8] = 20 μM, then 5 days in media without compound
[9] = PubChem BioAssay, ref AID485364
[10] = read-out: IC50 (DTNB), DTNB as substrate
[11] = read-out: TGR IC50 Confirm, confirmatory assay

Compound | S. mansoni adult worm killing after 1 hr exposure (S. mansoni adult worms [1]; [8]) | IC50 (Schistosoma mansoni TGR; [9]) | Inhibition of hGR (hGR) | LD50 against S. mansoni adult worms (S. mansoni adult worms [2]) | IC50 [3] | Sm Somula, dead (S. mansoni schistosomula; 10 μM, 24 h) | IC50 [5, 10] | IC50 [5, 11] | other results
CCN(c1ccccc1)S(=O)(=O)c1ccc(NC(=O)c2nc(S(C)(=O)=O)ncc2Cl)cc1 [Compound 2] | 40% | 398 nM | did not inhibit | 9.07 µM | 230 ± 30 nM | 10 μM 24 h 100% d^‡ | 210 ± 20 nM | 210 nM | Sm juvenile, dead ([4]; 10 μM, 24 h): 10 μM 24 h 100% d^‡
Cc1c(-c2cnccn2)ssc1=S [oltipraz, reference compound] |  |  |  | 2 µM |  |  |  |  | 
O=c1c(Cl)c(-n2cc(CO)nn2)cnn1-c1ccccc1 [Compound 3] | about 10% |  | 19% | 4.9 µM | 2490 ± 110 nM | 10 μM 24 h 100% d^‡ | 2840 ± 80 nM | 2840 nM | Adult worms Sh, dead [6]: 10 μM 96 h 100% d^‡; S. mansoni adult worm killing after 1 hr exposure (S. mansoni adult worms [1]; 50 μM, then 5 days in media without compound): 80%; IC50 (Schistosoma mansoni TGR; ref Li et al. 2015 [18]): 6300 nM; Adult worms Sm, dead (S. mansoni adult worms [2]; 10 μM, 72 h): 10 μM 72 h 100% d^‡; Sm juvenile, dead ([4]; 10 μM, 48 h): 10 μM 48 h 100% d^‡
Oc1ccc(CNc2cccc(C(F)(F)F)c2)c2cccnc12 [Compound 7] | 10% | 316 nM | did not inhibit | 18.2 µM | 130 ± 30 nM |  | 90 ± 20 nM | 90 nM | Adult worms Sj, dead (S. japonicum adult worms): 12.5 μM 120 h no killing; Cytotoxicity against mammalian cells compared with schistosome worms (Vero cells): notable exception; S. mansoni adult worm killing after 1 hr exposure (S. mansoni adult worms [1]; 100 μM, then 5 days in media without compound): 80%; H2O2 production compared with untreated TGR (TGR; Amplex Red and horseradish peroxidase): less H2O2 than untreated TGR; Induction of NADPH oxidase activity in TGR (NADPH consumption, superoxide production) (TGR; TGR 500 nM, NADPH 100 μM, 30 min, 20 μM for 1, 2, 5-8, 50 μM for 3 and 4, desalted): lowest NADPH oxidase activity; Decrease of NADPH consumption compared with uninhibited TGR (TGR; after treatment and desalting): about 50%; Adult worms Sm, dead (S. mansoni adult worms [2]; 12.5 μM, 120 h): 12.5 μM 120 h 43% d^‡; Sm Somula, dead (S. mansoni schistosomula; 12.5 μM, 120 h): 12.5 μM 120 h 61% d^‡; Sm juvenile, dead ([4]; 12.5 μM, 120 h): 12.5 μM 120 h 8% d^‡
CCOC(=O)C(C(=O)OCC)c1cc(Br)c2noc3c2c1C(=O)c1ccccc1-3 [Compound 6] |  | 631 nM | 25% |  | 150 ± 20 nM |  | 140 ± 10 nM | 140 nM | S. mansoni adult worm killing after 1 hr exposure (S. mansoni adult worms [1]; all concentrations tested (10, 20, 50, 100 μM)): no worm killing; Inhibition of TGR activity (DTNB and GSSG reduction) in worm homogenates [7]: ~ 60%
